# Sampled rows, rich in hits. Any-hit rate of the full collection: about 3.5%.
# FN deposit inh: fibronectin deposition inhibition | AH1F fibroblasts, Alexa488-fibronectin deposition fluorescence, overnight | inhibition, % at 12.6 µM | hit rate 0.086% among 350,000 | AID 743247;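 active = mean inhibition across replicates of 30% or more, regardless of how many single replicates reach that level; inconclusive = mean under 30% yet at least half of replicates reach 30%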;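 note: positive control wells lacked labelled fibronectin entirely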
#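 Test system: AH1F fibroblast monolayer depositing Alexa488-labelled fibronectin into matrix. Input: 10000 cells per well. Technique: fluorescence, ex 485 nm, em 525 nm. Buffer or medium: DMEM plus 2% serum, read in PBS. Timing: 1 h cell adhesion before compound, then overnight fibronectin incubation. Compound: single dose, pinned. Read-out basis: inhibition from reduced deposited-fibronectin fluorescence.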
# rRNA inh HTS: inhibitors of bacterial rRNA selective over humanized ribosomes. AID 720706. E. coli WT GFP vs humanized-ribosome RFP mutants, fluorescence, 24 h; active compounds read low; DMSO median 0, no signal -100. GFP signal change (wild-type ribosome), % (concentration not given with the values). hit rate 1.6% among 350,000;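 active = significant combined selectivity score with lowered wild-type GFP, culture density cut under 30%, mutant RFP and density less affected; inactive = any of these conditions unmet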
# HIV Env fusion: blocks HIV Env-driven cell-cell fusion. HeLa-JRFL Env/CEM21 cell fusion, luciferase. inhibition, % at 12.3 µM. hit rate 1.1% among 360,000;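 active = mean replicate inhibition score of at least 50 and every replicate individually at or above 50; inconclusive = only one of the two criteria met; inactive = mean below 50 and not all replicates reaching 50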;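 note: 0% = plate neutral controls and 100% = maraviroc near 300 nM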
# PGC1a acetyl inh: PGC1a acetylation modulation, inhibitor mode. U2OS PGC1a acetylation, AlphaScreen anti-acetyl-lysine; with virally co-expressed GCN5 acetyltransferase. inhibition, % at 15.6 µM. hit rate 0.17% among 350,000. AID 651687;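 active = every replicate shows inhibition of at least 40%; inconclusive = mean inhibition at least 40% but some replicate below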;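 note: 0% = neutral control wells and 100% = positive control wells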
# DENV2 CPE: protects cells from dengue virus 2 cytopathic effect; CPE inhibition, % at 9.99 µM; DENV2-infected cells, cytopathic effect rescue, plate reader; hit rate 1.7% among 350,000; in the data active = CPE inhibition above about 20%, passing the limit was not always enough; inconclusive = no clear call, values can overlap the other calls; tested in BHK-21 cells;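 note: 0% = median of neutral control wells and 100% = median of positive control wells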
# PglD DTNB: inhibitors of Campylobacter jejuni PglD acetyltransferase | purified PglD enzyme, DTNB colorimetric CoA detection | inhibition, % at 12.5 µM | hit rate 0.098% among 360,000 | AID 602405; in the data active = inhibition above about 16%, passing the limit was not always enough; inconclusive = no clear call, values can overlap the other calls
# Starred values were filed as active, the others as inactive; ? = inconclusive; / = no result given; [ ] = remark or other dose.
SMILES,FN deposit inh,rRNA inh HTS,HIV Env fusion,PGC1a acetyl inh,DENV2 CPE,PglD DTNB
CC(C)CCn1c2ccccc2c2cc(CC(N)=O)ccc21,1,-13,33,/,29*,/
C[C@H]1CN([C@@H](C)CO)C(=O)Cc2cc(NC(=O)Cc3ccccc3)ccc2O[C@H]1CN(C)Cc1ccc(C(=O)Nc2ccccc2N)cc1,/,-7,/,-10,-7,/
CC(C)Cn1c(N)c(C(=O)CSc2ccc3c(c2)OCCO3)c(=O)n(C)c1=O,-18,/,98*,-8,/,3
COc1ccc(S(=O)(=O)Nc2ccc3c(c2)CC(=O)N([C@H](C)CO)C[C@@H](C)[C@H](CN(C)Cc2ccc(Cl)c(Cl)c2)O3)cc1,/,2,-6[16.7 µM],3,38*,-3
COc1cccc2c1C(CO)N1C(C#N)C3CC(C(=O)O)C(C1C2)N3C (centres undefined),/,5,/,66*,-11,-2
O=C(C[C@@H]1CC[C@@H](NC(=O)Nc2ccccc2)[C@@H](CO)O1)NCc1cccc(F)c1,/,-1,1[16.7 µM],-1,6,2
COc1ccc(NC(=O)N(C)C[C@@H]2Oc3c(NC(=O)Nc4cccc5ccccc45)cccc3C(=O)N([C@H](C)CO)C[C@H]2C)cc1,3,-1,/,-5,7,3
Cc1cc(NC(=O)CCS(=O)(=O)c2nc(-c3ccccc3)cc(C(F)(F)F)n2)no1,/,/,/,90*,/,6
Cc1cc(NC(=O)CSc2nc3ccccc3c(=O)n2Cc2ccc(F)cc2)no1,-15,/,0,/,/,/
CO[C@H]1CC[C@@H]2CCOc3ccc(C#N)cc3C(=O)N(C)C[C@@H](OC)[C@@H](C)C(=O)N(C)C[C@H]1O2,0,2,6[16.7 µM],/,-3,3
C[C@@H]1CCCCO[C@H](CN(C)Cc2ccc3c(c2)OCO3)[C@H](C)CN([C@@H](C)CO)C(=O)c2cc(NS(C)(=O)=O)ccc2O1,/,1,-4[16.7 µM],0,/,/
CCCCCn1ccc(=O)c2c(C(F)(F)F)nccc21,-3,/,51*,-1,/,-3
COc1ccc(-c2c[n+](CC(=O)OC3CC(C)CCC3C(C)C)c3n2CCC3)cc1 (centres undefined),-5,-49,60*,1,-3,-6
O=C(N/N=C/c1ccco1)c1cc(-c2ccc(Cl)s2)[nH]n1,-4,-26*,-2,-2,-2,/
Fc1cccc(CN2C[C@@H]3N[C@H](C2)[C@@H]3c2ccc(-c3cccc(F)c3)cc2)c1,2,-57,/,99*,-30,/
O=C(NCCNS(=O)(=O)c1ccc(Cl)cc1)c1cc(OCC(F)(F)F)ccc1OCC(F)(F)F,-15,/,125*,-2,/,-2
CN(C)CC(=O)N1CC[C@@H]2[C@H]1c1cc(-c3ccccc3)ccc1N(C)[C@H]2CO,-1,10,/,0,-9,3
O=C(Nc1ccccc1F)N1C[C@@H]2[C@H](c3ccccc31)[C@@H](CO)N2C(=O)c1ccc(F)cc1,/,0,/,2,-8,1
O=C(CS(=O)c1ccccc1[N+](=O)[O-])Oc1ccc(Br)cc1 (centres undefined),9,17,2,-3,-1,/
COC(=O)C1=C(C)N(C)C(=NCc2ccc(OC)cc2)NC1c1ccc(C(F)(F)F)cc1 (centres undefined),-7,-45,55*,/,-2,/
COc1cccc(Oc2cn[nH]c2-c2ccc(O)cc2O)c1,/,/,/,1,/,-1
CCOc1ccc(Oc2ccc(NC(=O)[C@@H](NC(N)=O)[C@@H](C)CC)cc2)cc1,-6,11,1,-16,11,-3
CC(=O)N1CCN(C(=O)COC(=O)COc2c(C)cc(C)cc2C)CC1,2,4,-22,3,84*,1
C/C=C/c1ccc2c(c1)O[C@H](CN(C)C(=O)CC)[C@@H](C)CN([C@H](C)CO)S2(=O)=O,/,-4,-17[16.7 µM],5,-10,2
C[C@H](CO)N1C[C@H](C)[C@H](CN(C)C(=O)Nc2ccc(C(F)(F)F)cc2)Oc2ncc(Br)cc2C1=O,-19,-7,7[16.7 µM],-1,11,-1
SMILES,FN deposit inh,rRNA inh HTS,HIV Env fusion,PGC1a acetyl inh,DENV2 CPE,PglD DTNB
O=C(C[C@@H]1C=C[C@@H](NC(=O)c2cccc(F)c2)[C@@H](CO)O1)NCc1ccc(Oc2ccccc2)cc1,/,0,/,-6,-16,/
Cc1ccc(NC(=O)c2ccc(OCC3CCCO3)cc2)cc1Cl (centres undefined),2,-2,70*,/,1,-5
COc1ccc(S(=O)(=O)N(C)C[C@@H]2Oc3ccc(NC(=O)CCC(F)(F)F)cc3CC(=O)N([C@H](C)CO)C[C@H]2C)cc1,/,0,/,-5,2,-1
O=C(c1cccnc1)n1nc(NCc2ccccc2)nc1NCc1ccccc1,4,-35*,22,-4,3,-2
COc1ccc(S(=O)(=O)Nc2ccc3c(c2)C(=O)N([C@@H](C)CO)C[C@H](C)[C@H](CN(C)C(=O)NC(C)C)OCCCC[C@H](C)O3)cc1,/,-3,93*[16.7 µM],-3,?,2
O=C(c1cccc(Cl)c1)N1CCC(=O)N(C(COCc2ccccc2)Cc2ccccc2)CC1 (centres undefined),1,-30,33,/,?,-4
C[C@@H]1CN([C@@H](C)CO)C(=O)Cc2cc(NS(=O)(=O)c3ccc(F)cc3)ccc2O[C@@H]1CN(C)C(=O)Nc1ccccc1,/,1,-21[16.7 µM],-5,-1,5
CCCC#Cc1ccc2c(c1)O[C@H](CN(C)S(=O)(=O)c1cccc(F)c1)[C@H](C)CN([C@@H](C)CO)S2(=O)=O,-24,2,64*[16.7 µM],3,-8,0
O=C(Nc1ccc(F)cc1)N[C@H]1CC[C@@H](CCNC(=O)c2cc(Cl)cc(Cl)c2)O[C@H]1CO,/,-13,7[16.7 µM],-8,4,-2
CCC(=O)N1CC[C@@H]2[C@H](CO)Nc3ccc(-c4cccc(C#N)c4)cc3[C@@H]21,9,4,/,0,137*,-2
COc1ccc(-c2ccc(OC)c([C@H]3[C@H]4C=CC[C@@H](C)[C@@H]4C(=O)N3Cc3ccccc3)c2)cc1OC,7,7,14,/,2,0
Cc1ccc(CN(C(=O)c2cc(=O)c3cc(Cl)c(C)cc3o2)C2CCS(=O)(=O)C2)cc1 (centres undefined),/,/,/,-8,/,1
CC1CCN(c2nc3ccccc3nc2C(C#N)C(=O)OC2CCCCC2)CC1 (centres undefined),/,/,/,0,/,2
COc1ccc(NC(=O)Nc2ccc3c(c2)CC(=O)N([C@H](C)CO)C[C@H](C)[C@@H](CN(C)S(=O)(=O)c2cn(C)cn2)O3)cc1,/,2,-3[16.7 µM],-10,22*,-1
C[C@@H]1CN([C@@H](C)CO)C(=O)c2cccc(NS(=O)(=O)c3cccs3)c2O[C@H]1CN(C)CC1CCCCC1,7,4,-4[16.7 µM],/,34*,-1
Cn1nc(C2CC2)cc1NC(=O)C1(C)CCN1C(=O)CC(c1ccccc1)c1ccccc1 (centres undefined),-6,-1,/,6,0,0

# Compound activity (PubChem)
